From ChEMBL document CHEMBL4680377, “Discovery of a Novel Series of Pyridone-Based EP3 Antagonists for the Treatment of Type 2 Diabetes” (ACS Med Chem Lett, 2021)
In brackets after ≈: the same amount, converted by molar mass.

Assays:
[1] = Metabolic stability in human liver microsomes assessed as intrinsic clearance half life; format: ADME, Microsome
[2] = Volume of distribution at steady state in Sprague-Dawley rat at 2 mg/kg, iv measured up to 24 hrs by LC-MS/MS analysis; format: ADME, organism-based; settings: in vivo, read-out: Vdss
How it was run: (§1)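 Sprague-Dawley rats, n = 3 per route, sampled over 24 h. Full PK: iv 2 mg/kg in 20% HPbCD with po 10 mg/kg given either in 0.5% HPMC or in 20% HPbCD, depending on study. Fast PK: po only, 10 mg/kg in 0.5% HPMC.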

[3] = Kinetic solubility of compound at pH 2; format: physicochemical; settings: buffer, read-out: Kinetic_solubility
[4] = Metabolic stability in rat liver microsomes assessed as intrinsic clearance half life; format: ADME, Microsome
[5] = Clearance in Sprague-Dawley rat at 2 mg/kg, iv measured up to 24 hrs by LC-MS/MS analysis; format: ADME, organism-based; settings: in vivo; how it was run: as §1
[6] = Cmax in Sprague-Dawley rat at 10 mg/kg, po measured up to 24 hrs by LC-MS/MS analysis; format: ADME, organism-based; design: route oral, dose 10 mg/kg, time <=24; settings: in vivo; how it was run: as §1
[7] = target: T1, Prostaglandin E2 receptor EP3 subtype (Rattus norvegicus, UniProt P34980); test: Binding affinity to rat EP3
T1 sequence (P34980 whole entry): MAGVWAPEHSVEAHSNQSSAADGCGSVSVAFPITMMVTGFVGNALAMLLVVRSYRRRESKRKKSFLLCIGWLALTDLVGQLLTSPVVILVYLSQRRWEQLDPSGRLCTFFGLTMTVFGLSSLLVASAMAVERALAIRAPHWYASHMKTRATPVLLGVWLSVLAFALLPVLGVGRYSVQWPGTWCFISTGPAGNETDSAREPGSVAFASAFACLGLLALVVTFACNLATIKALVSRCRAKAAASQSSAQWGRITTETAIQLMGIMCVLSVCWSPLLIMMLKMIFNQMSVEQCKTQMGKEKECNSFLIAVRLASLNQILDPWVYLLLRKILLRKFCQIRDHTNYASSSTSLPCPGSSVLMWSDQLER

[8] = Kinetic solubility of compound in PBS buffer; format: physicochemical; settings: read-out: Kinetic_solubility
[9] = Half life in Sprague-Dawley rat at 10 mg/kg, po measured up to 24 hrs by LC-MS/MS analysis; format: ADME, organism-based; settings: in vivo; how it was run: as §1
[10] = Plasma protein binding in human; format: ADME, cell-free; settings: read-out: PPB (converted)
[11] = Plasma protein binding in rat; format: ADME, cell-free; settings: read-out: PPB (converted)
[12] = Apparent permeability across apical to basolateral side in dog MDCK cells; format: ADME, cell-based, Canis lupus familiaris
[13] = AUClast in Sprague-Dawley rat at 10 mg/kg, po measured up to 24 hrs by LC-MS/MS analysis; format: ADME, organism-based; design: route oral, dose 10 mg/kg, time <=24; settings: in vivo; how it was run: as §1
[14] = Oral bioavailability in Sprague-Dawley rat at 10 mg/kg measured up to 24 hrs by LC-MS/MS analysis; format: ADME, organism-based; settings: in vivo; how it was run: as §1
[15] = target: T2, Prostaglandin E2 receptor EP3 subtype (Homo sapiens, UniProt P43115); test: Displacement of [3H]-PGE2 from human EP3 expressed in Chem-1 cell membranes incubated for 2 hrs by TopCount scintillation plate reader analysis; design: species or system Membrane
T2 sequence (P43115 whole entry): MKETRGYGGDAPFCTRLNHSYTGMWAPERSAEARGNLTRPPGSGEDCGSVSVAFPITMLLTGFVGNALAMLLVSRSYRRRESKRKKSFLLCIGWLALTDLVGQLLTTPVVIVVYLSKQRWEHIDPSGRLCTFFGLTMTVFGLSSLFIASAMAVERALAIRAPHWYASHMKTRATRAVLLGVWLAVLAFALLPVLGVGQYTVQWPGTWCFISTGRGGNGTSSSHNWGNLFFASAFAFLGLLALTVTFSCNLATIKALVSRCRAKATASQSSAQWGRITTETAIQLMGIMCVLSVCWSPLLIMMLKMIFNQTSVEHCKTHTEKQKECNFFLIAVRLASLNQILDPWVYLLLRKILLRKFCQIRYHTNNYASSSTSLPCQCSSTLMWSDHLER

[16] = target: T2, Prostaglandin E2 receptor EP3 subtype; test: Antagonist activity at human EP3 expressed in CHO cells assessed as suppression of sulprostone-induced inhibition of forskolin induced cAMP production measured after 30 mins by HTR-FRET assay; format: functional, cell-based

For `CC(C)C(/C=C1\OC(=O)NC1=O)c1ccc(-c2ccc3cccc(F)c3c2)[nH]c1=O` (stereo not drawn), which half-life [1] is on record?
Its half-life is greater than 180 min.

And the Vd [2]?
Its Vd is 0.23 L/kg.

And the solubility kinetic [3]?
Its solubility kinetic is 8 µM (≈ 3.25 µg/mL).

What about the half-life [4] of the same compound?
Its half-life is greater than 180 min.

And the clearance [5]?
Its clearance is 1.06 mL/min/kg.

What about the Cmax [6] of the same compound?
Its Cmax is 24600 ng/mL.

And the Ki [7]?
The Ki was 1 nM.

And the solubility kinetic [8]?
The solubility kinetic was 28 µM (≈ 11.4 µg/mL).

What about the half-life [9] of the same compound?
Its half-life is 276 min.

And the fraction unbound [10]?
The fraction unbound was 0.0008.

What about the fraction unbound [11] of the same compound?
Its fraction unbound is 0.0001.

And the Papp A→B [12]?
The Papp A→B was 9.9 ×10⁻⁶ cm/s.

And the AUC(0-t) at 24 h [13]?
The AUC(0-t) at 24 h was 159 µg·h/mL.

What about the bioavailability [14] of the same compound?
Its bioavailability is 97.7%.

What does the source list for `CC(C)/C(=C1\C(=O)NC(=O)N1C)c1ccc(-c2ccc3cccc(F)c3c2)[nH]c1=O`?
half-life [1]: > 180 min; solubility kinetic [3]: 11.1 µM (≈ 4.5 µg/mL); half-life [4]: > 180 min; Ki [15]: 85 nM; solubility kinetic [8]: 22.5 µM (≈ 9.12 µg/mL); IC50 [16]: 350 nM; Papp A→B [12]: 6.85 ×10⁻⁶ cm/s

Which half-life [1] does the source give for `CC(C)[C@H](C[C@@H]1OC(=O)NC1=O)c1ccc(-c2ccc3cccc(F)c3c2)[nH]c1=O` (relative stereo) here?
Its half-life is 124 min.

And the solubility kinetic [3]?
Its solubility kinetic is 25.1 µM (≈ 10.3 µg/mL).

And the half-life [4]?
The half-life was 30.2 min.

And the Ki [15]?
The Ki was 8 nM.

And the Cmax [6]?
Its Cmax is 44100 ng/mL.

What about the solubility kinetic [8] of the same compound?
Its solubility kinetic is 21.1 µM (≈ 8.62 µg/mL).

What about the IC50 [16] of the same compound?
The IC50 was 27 nM.

What about the fraction unbound [10] of the same compound?
Its fraction unbound is 0.0032.

And the fraction unbound [11]?
The fraction unbound was 0.0021.

And the Papp A→B [12]?
Its Papp A→B is 10.8 ×10⁻⁶ cm/s.

What about the AUC(0-t) at 24 h [13] of the same compound?
Its AUC(0-t) at 24 h is 218 µg·h/mL.

For `CCC(/C=C1\OC(=O)NC1=O)(CC)c1ccc(-c2ccc3cccc(F)c3c2)[nH]c1=O`, which half-life [1] is on record?
Its half-life is 56.9 min.

What about the solubility kinetic [3] of the same compound?
The solubility kinetic was 13.5 µM (≈ 5.68 µg/mL).

And the half-life [4]?
The half-life was greater than 180 min.

And the Cmax [6]?
Its Cmax is 58100 ng/mL.

And the solubility kinetic [8]?
Its solubility kinetic is 32.6 µM (≈ 13.7 µg/mL).

And the AUC(0-t) at 24 h [13]?
Its AUC(0-t) at 24 h is 327 µg·h/mL.

With `CC(C)[C@H](C[C@H]1OC(=O)NC1=O)c1ccc(-c2ccc3cccc(F)c3c2)[nH]c1=O` (relative stereo) as the compound, how does the half-life [1] read?
Its half-life is 101 min.

And the solubility kinetic [3]?
Its solubility kinetic is 24.4 µM (≈ 9.97 µg/mL).

And the half-life [4]?
Its half-life is 57 min.

What about the Ki [15] of the same compound?
The Ki was 6 nM.

What about the solubility kinetic [8] of the same compound?
The solubility kinetic was 35.4 µM (≈ 14.5 µg/mL).

What about the IC50 [16] of the same compound?
Its IC50 is 15 nM.

And the Papp A→B [12]?
Its Papp A→B is 10.3 ×10⁻⁶ cm/s.

Which half-life [1] does the source give for `CCn1ncc2c(F)cc(-c3ccc(C(/C=C4\OC(=O)NC4=O)(CC)CC)c(=O)[nH]3)cc21` here?
The half-life was greater than 180 min.

And the Vd [2]?
The Vd was 0.24 L/kg.

What about the solubility kinetic [3] of the same compound?
The solubility kinetic was 21.7 µM (≈ 9.51 µg/mL).

What about the half-life [4] of the same compound?
Its half-life is greater than 180 min.

And the clearance [5]?
Its clearance is 0.93 mL/min/kg.

And the Cmax [6]?
The Cmax was 8740 ng/mL.

What about the solubility kinetic [8] of the same compound?
Its solubility kinetic is 30.8 µM (≈ 13.5 µg/mL).

And the half-life [9]?
Its half-life is 588 min.

And the fraction unbound [10]?
The fraction unbound was 0.0011.

What about the fraction unbound [11] of the same compound?
The fraction unbound was 0.0018.

What about the AUC(0-t) at 24 h [13] of the same compound?
The AUC(0-t) at 24 h was 100 µg·h/mL.

What about the bioavailability [14] of the same compound?
Its bioavailability is 54.9%.

For `C/C(=C1/OC(=O)NC1=O)C(c1ccc(-c2ccc3cccc(F)c3c2)[nH]c1=O)C(C)C` (stereo not drawn), which half-life [1] is on record?
Its half-life is greater than 180 min.

What about the Vd [2] of the same compound?
The Vd was 1.96 L/kg.

And the solubility kinetic [3]?
Its solubility kinetic is 12.7 µM (≈ 5.34 µg/mL).

And the half-life [4]?
Its half-life is greater than 180 min.

And the clearance [5]?
The clearance was 15.6 mL/min/kg.

And the Ki [15]?
Its Ki is 17 nM.

And the Cmax [6]?
Its Cmax is 1230 ng/mL.

And the solubility kinetic [8]?
The solubility kinetic was 17.2 µM (≈ 7.23 µg/mL).

And the half-life [9]?
Its half-life is 240 min.

And the IC50 [16]?
The IC50 was 39 nM.

What about the AUC(0-t) at 24 h [13] of the same compound?
The AUC(0-t) at 24 h was 12.7 µg·h/mL.

What about the bioavailability [14] of the same compound?
Its bioavailability is 118%.

Which half-life [1] does the source give for `CC(C)[C@@H](c1ccc(-c2ccc3cccc(F)c3c2)[nH]c1=O)[C@H]1OC(=O)NC1=O` (relative stereo) here?
Its half-life is greater than 180 min.

What about the solubility kinetic [3] of the same compound?
The solubility kinetic was 5.4 µM (≈ 2.13 µg/mL).

What about the half-life [4] of the same compound?
The half-life was 116 min.

And the Ki [15]?
The Ki was 27 nM.

What about the solubility kinetic [8] of the same compound?
The solubility kinetic was 31.6 µM (≈ 12.5 µg/mL).

What about the IC50 [16] of the same compound?
The IC50 was 92 nM.

And the Papp A→B [12]?
Its Papp A→B is 9.14 ×10⁻⁶ cm/s.

Which half-life [1] does the source give for `CC(C)[C@@H](c1ccc(-c2ccc3cccc(F)c3c2)[nH]c1=O)[C@@H]1OC(=O)NC1=O` (relative stereo) here?
The half-life was greater than 180 min.

What about the solubility kinetic [3] of the same compound?
Its solubility kinetic is 6.9 µM (≈ 2.72 µg/mL).

What about the half-life [4] of the same compound?
The half-life was 76.2 min.

And the Ki [15]?
The Ki was 85 nM.

What about the solubility kinetic [8] of the same compound?
Its solubility kinetic is 27.4 µM (≈ 10.8 µg/mL).

What about the IC50 [16] of the same compound?
The IC50 was 610 nM.

And the Papp A→B [12]?
Its Papp A→B is 3.15 ×10⁻⁶ cm/s.
